According to ChEMBL document CHEMBL1275524, “Activities of antifungal agents against yeasts and filamentous fungi: assessment according to the methodology of the European Committee on Antimicrobial Susceptibility Testing” (2008):
Converted amounts (≈) assume the structure as drawn.

Legend:
[1] = test system: Candida albicans; assay: Antifungal activity against Candida albicans; format: functional
Summary of the method: (§1)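 Broth microdilution in flat-bottom plates in RPMI 1640 with 2% glucose; inoculum 0.5 × 105 to 2.5 × 10^5 CFU/ml. MICs were read spectrophotometrically at 24 h. AMB endpoint: ≥90% growth reduction vs drug-free control well. Azole and CPF endpoint: 50% reduction in optical density. MFC was taken as the lowest concentration giving 99% killing.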

[2] = test system: Nakaseomyces glabratus; assay: Antifungal activity against Candida glabrata; format: functional; summary of the method: as §1
[3] = test system: Candida parapsilosis; assay: Antifungal activity against Candida parapsilosis; format: functional; details: Lodderomyces parapsilosis; summary of the method: as §1
[4] = test system: Pichia kudriavzevii; assay: Antifungal activity against Candida krusei; format: functional
Summary of the method: (§2)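 EUCAST broth microdilution for yeasts in flat-bottom plates, RPMI 1640 with 2% glucose, inoculum 0.5 × 105 to 2.5 × 10^5 CFU/ml. […] MFC is the lowest concentration giving 99% killing.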

[5] = test system: Clavispora lusitaniae; assay: Antifungal activity against Candida lusitaniae; format: functional; summary of the method: as §1
[6] = test system: Candida tropicalis; assay: Antifungal activity against Candida tropicalis; format: functional; summary of the method: as §1
[7] = test system: Meyerozyma guilliermondii; assay: Antifungal activity against Candida guilliermondii; format: functional; summary of the method: as §1
[8] = test system: Saccharomyces cerevisiae; assay: Antifungal activity against Saccharomyces cerevisiae; format: functional
Summary of the method: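 Broth microdilution following EUCAST for fermentative yeasts, in flat-bottom plates with RPMI 1640 plus 2% glucose. Inoculum was 0.5 × 10^5 to 2.5 × 10^5 CFU/ml. End points were read spectrophotometrically at 24 h: ≥90% growth reduction versus a drug-free control for amphotericin B, and 50% OD reduction for azoles and caspofungin. MFC was the lowest concentration giving 99% killing.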

[9] = Antifungal activity against Cryptococcus neoformans var. neoformans; format: functional; details: Cryptococcus deneoformans
Summary of the method: (§3)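 EUCAST yeast microdilution, modified for nonfermentative yeasts: plates were sealed and agitated at 350 rpm and 30°C for 48 h.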

[10] = test system: Cryptococcus gattii; assay: Antifungal activity against Cryptococcus neoformans var. gattii; format: functional, Cryptococcus bacillisporus; summary of the method: as §3
[11] = test system: Trichosporon inkin; assay: Antifungal activity against Trichosporon inkin; format: functional
Summary of the method: (§4)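 Nonfermentative yeasts were tested by the EUCAST microdilution recommendations with one change: plates were sealed and agitated at 350 rpm and 30°C for 48 h.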

[12] = test system: Trichosporon asahii; assay: Antifungal activity against Trichosporon asahii; format: functional; summary of the method: as §4
[13] = test system: Geotrichum candidum; assay: Antifungal activity against Geotrichum candidum; format: functional
[14] = test system: Aspergillus fumigatus; assay: Antifungal activity against Aspergillus fumigatus; format: functional
[15] = test system: Aspergillus terreus; assay: Antifungal activity against Aspergillus terreus; format: functional
[16] = test system: Aspergillus flavus; assay: Antifungal activity against Aspergillus flavus; format: functional
[17] = test system: Aspergillus niger; assay: Antifungal activity against Aspergillus niger; format: functional
[18] = test system: Rhizomucor; assay: Antifungal activity against Rhizomucor species; format: functional
[19] = test system: Lichtheimia corymbifera; assay: Antifungal activity against Absidia corymbifera; format: functional
[20] = test system: Absidia; assay: Antifungal activity against Absidia species; format: functional
[21] = Antifungal activity against Rhizopus microsporus var. oligosporus; format: functional
Summary of the method: (§5)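 Broth microdilution following the EUCAST reference procedure for spore-forming moulds, in flat-bottom plates with RPMI 1640 plus 2% glucose. Inoculum was 2 × 10^5 to 5 × 10^5 CFU/ml. MICs were read visually at 24 and 48 h as 100% growth reduction versus a drug-free control for polyenes and azoles. MEC was used for caspofungin. Tests were run in duplicate and repeated twice.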

[22] = test system: Rhizopus arrhizus; assay: Antifungal activity against Rhizopus oryzae; format: functional; summary of the method: as §5
[23] = test system: Rhizopus; assay: Antifungal activity against Rhizopus species; format: functional; summary of the method: as §5
[24] = test system: Mucor hiemalis; assay: Antifungal activity against Mucor hiemalis; format: functional
[25] = test system: Mucor; assay: Antifungal activity against Mucor species; format: functional
[26] = test system: Cunninghamella; assay: Antifungal activity against Cunninghamella species; format: functional
[27] = test system: Lomentospora prolificans; assay: Antifungal activity against Scedosporium prolificans; format: functional; summary of the method: as §5
[28] = test system: Scedosporium apiospermum; assay: Antifungal activity against Scedosporium apiospermum; format: functional; summary of the method: as §5
[29] = test system: Talaromyces marneffei; assay: Antifungal activity against Penicillium marneffei; format: functional
[30] = test system: Penicillium sp.; assay: Antifungal activity against Penicillium species; format: functional
[31] = test system: Fusarium solani; assay: Antifungal activity against Fusarium solani; format: functional
[32] = test system: Fusarium oxysporum; assay: Antifungal activity against Fusarium oxysporum; format: functional
[33] = test system: Sporothrix schenckii; assay: Antifungal activity against Sporothrix schenckii; format: functional; summary of the method: as §5
[34] = test system: Curvularia lunata; assay: Antifungal activity against Curvularia lunata; format: functional
[35] = test system: Curvularia australiensis; assay: Antifungal activity against Bipolaris australiensis; format: functional
Summary of the method: (§6)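 Dematiaceous fungi were tested by the EUCAST spore-forming mold reference procedure: flat-bottom microdilution plates, RPMI 1640 plus 2% glucose, inoculum 2 × 105 to 5 × 10^5 CFU/ml. Endpoints were read visually at 24 and 48 h. Polyenes and azoles: 100% growth reduction vs drug-free control. CPF: minimum effective concentration. Run in duplicate and repeated twice.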

[36] = Antifungal activity against Rhinocladiella aquaspersa; format: functional; summary of the method: as §6
[37] = test system: Candida albicans; assay: Antifungal activity against Candida albicans by EUCAST method; format: functional; summary of the method: as §1
[38] = test system: Nakaseomyces glabratus; assay: Antifungal activity against Candida glabrata by EUCAST method; format: functional; summary of the method: as §1
[39] = test system: Candida parapsilosis; assay: Antifungal activity against Candida parapsilosis by EUCAST method; format: functional; details: Lodderomyces parapsilosis; summary of the method: as §1
[40] = test system: Pichia kudriavzevii; assay: Antifungal activity against Candida krusei by EUCAST method; format: functional; summary of the method: as §1
[41] = test system: Clavispora lusitaniae; assay: Antifungal activity against Candida lusitaniae by EUCAST method; format: functional; summary of the method: as §1
[42] = test system: Candida tropicalis; assay: Antifungal activity against Candida tropicalis by EUCAST method; format: functional; summary of the method: as §1
[43] = test system: Meyerozyma guilliermondii; assay: Antifungal activity against Candida guilliermondii by EUCAST method; format: functional; summary of the method: as §1
[44] = test system: Saccharomyces cerevisiae; assay: Antifungal activity against Saccharomyces cerevisiae by EUCAST method; format: functional; summary of the method: as §2
[45] = Antifungal activity against Cryptococcus neoformans var. neoformans by EUCAST method; format: functional; details: Cryptococcus deneoformans; summary of the method: as §3
[46] = test system: Cryptococcus gattii; assay: Antifungal activity against Cryptococcus neoformans var. gattii by EUCAST method; format: functional, Cryptococcus bacillisporus; summary of the method: as §3
[47] = test system: Trichosporon inkin; assay: Antifungal activity against Trichosporon inkin by EUCAST method; format: functional; summary of the method: as §4
[48] = test system: Trichosporon asahii; assay: Antifungal activity against Trichosporon asahii by EUCAST method; format: functional; summary of the method: as §4
[49] = test system: Geotrichum candidum; assay: Antifungal activity against Geotrichum candidum by EUCAST method; format: functional
[50] = test system: Aspergillus fumigatus; assay: Antifungal activity against Aspergillus fumigatus by EUCAST method; format: functional
[51] = test system: Aspergillus terreus; assay: Antifungal activity against Aspergillus terreus by EUCAST method; format: functional
[52] = test system: Aspergillus flavus; assay: Antifungal activity against Aspergillus flavus by EUCAST method; format: functional
[53] = test system: Aspergillus niger; assay: Antifungal activity against Aspergillus niger by EUCAST method; format: functional
[54] = test system: Lichtheimia corymbifera; assay: Antifungal activity against Absidia corymbifera by EUCAST method; format: functional
[55] = test system: Rhizopus arrhizus; assay: Antifungal activity against Rhizopus oryzae by EUCAST method; format: functional; summary of the method: as §5
[56] = test system: Mucor; assay: Antifungal activity against Mucor species by EUCAST method; format: functional
[57] = test system: Cunninghamella; assay: Antifungal activity against Cunninghamella species by EUCAST method; format: functional
[58] = test system: Scedosporium apiospermum; assay: Antifungal activity against Scedosporium apiospermum by EUCAST method; format: functional; summary of the method: as §5
[59] = test system: Talaromyces marneffei; assay: Antifungal activity against Penicillium marneffei by EUCAST method; format: functional
[60] = test system: Penicillium sp.; assay: Antifungal activity against Penicillium species by EUCAST method; format: functional
[61] = test system: Fusarium solani; assay: Antifungal activity against Fusarium solani by EUCAST method; format: functional
[62] = test system: Fusarium oxysporum; assay: Antifungal activity against Fusarium oxysporum by EUCAST method; format: functional
[63] = test system: Sporothrix schenckii; assay: Antifungal activity against Sporothrix schenckii by EUCAST method; format: functional; summary of the method: as §5
[64] = test system: Curvularia lunata; assay: Antifungal activity against Curvularia lunata by EUCAST method; format: functional; summary of the method: as §6
[65] = test system: Curvularia australiensis; assay: Antifungal activity against Bipolaris australiensis by EUCAST method; format: functional; summary of the method: as §6
[66] = Antifungal activity against Rhinocladiella aquaspersa by EUCAST method; format: functional; summary of the method: as §6

CCC(C)n1ncn(-c2ccc(N3CCN(c4ccc(OCC5COC(Cn6cncn6)(c6ccc(Cl)cc6Cl)O5)cc4)CC3)cc2)c1=O (stereo unspecified) [ITRACONAZOLE]
MFC [1]: 0.06 µg/mL (≈ 0.085 µM)
MFC [2]: > 4 µg/mL
MFC [3]: 0.06 µg/mL (≈ 0.085 µM)
MFC [4]: 0.5 µg/mL (≈ 0.709 µM)
MFC [5]: 0.25 µg/mL (≈ 0.354 µM)
MFC [6]: > 0.25 µg/mL
MFC [7]: 2 µg/mL (≈ 2.83 µM)
MFC [8]: > 4 µg/mL
MFC [9]: 0.5 µg/mL (≈ 0.709 µM)
MFC [10]: 0.5 µg/mL (≈ 0.709 µM)
MFC [11]: 0.25 µg/mL (≈ 0.354 µM)
MFC [12]: > 4 µg/mL
MFC [13]: > 8 µg/mL
MFC [14]: 2 µg/mL (≈ 2.83 µM)
MFC [15]: 0.5 µg/mL (≈ 0.709 µM)
MFC [16]: 0.5 µg/mL (≈ 0.709 µM)
MFC [17]: > 4 µg/mL
MFC [18]: > 2 µg/mL
MFC [19]: > 2 µg/mL
MFC [20]: > 2 µg/mL
MFC [21]: > 8 µg/mL
MFC [22]: > 8 µg/mL
MFC [23]: > 4 µg/mL
MFC [24]: > 8 µg/mL
MFC [25]: > 4 µg/mL
MFC [26]: 4 µg/mL (≈ 5.67 µM)
MFC [27]: > 8 µg/mL
MFC [28]: > 4 µg/mL
MFC [29]: 0.25 µg/mL (≈ 0.354 µM)
MFC [30]: > 2 µg/mL
MFC [31]: > 8 µg/mL
MFC [32]: 0.25 µg/mL (≈ 0.354 µM)
MFC [33]: 0.5 µg/mL (≈ 0.709 µM)
MFC [34]: 0.5 µg/mL (≈ 0.709 µM)
MFC [35]: 0.5 µg/mL (≈ 0.709 µM)
MFC [36]: 0.5 µg/mL (≈ 0.709 µM)
MIC [37]: 0.23 µg/mL (≈ 0.326 µM)
MIC [38]: 0.83 µg/mL (≈ 1.18 µM)
MIC [39]: 0.32 µg/mL (≈ 0.453 µM)
MIC [40]: 1.1 µg/mL (≈ 1.56 µM)
MIC [41]: 0.07 µg/mL (≈ 0.0992 µM)
MIC [42]: 0.56 µg/mL (≈ 0.794 µM)
MIC [43]: 0.87 µg/mL (≈ 1.23 µM)
MIC [44]: 2 µg/mL (≈ 2.83 µM)
MIC [45]: 0.11 µg/mL (≈ 0.156 µM)
MIC [46]: 0.22 µg/mL (≈ 0.312 µM)
MIC [47]: 0.21 µg/mL (≈ 0.298 µM)
MIC [48]: 0.17 µg/mL (≈ 0.241 µM)
MIC [49]: 1.45 µg/mL (≈ 2.05 µM)
MIC [50]: 0.46 µg/mL (≈ 0.652 µM)
MIC [51]: 0.58 µg/mL (≈ 0.822 µM)
MIC [52]: 0.59 µg/mL (≈ 0.836 µM)
MIC [53]: 0.98 µg/mL (≈ 1.39 µM)
MIC [54]: 2.5 µg/mL (≈ 3.54 µM)
MIC [55]: 4 µg/mL (≈ 5.67 µM)
MIC [56]: 4.36 µg/mL (≈ 6.18 µM)
MIC [57]: 1.75 µg/mL (≈ 2.48 µM)
MIC [58]: 2.66 µg/mL (≈ 3.77 µM)
MIC [59]: 0.25 µg/mL (≈ 0.354 µM)
MIC [60]: 4.25 µg/mL (≈ 6.02 µM)
MIC [61]: 6 µg/mL (≈ 8.5 µM)
MIC [62]: 4.5 µg/mL (≈ 6.38 µM)
MIC [63]: 0.12 µg/mL (≈ 0.17 µM)
MIC [64]: 0.03 µg/mL (≈ 0.0425 µM)
MIC [65]: 0.12 µg/mL (≈ 0.17 µM)
MIC [66]: 0.12 µg/mL (≈ 0.17 µM)
